The subject of one assay is Mus musculus. Nature of the assay: Antagonist activity at histamine H3 receptor in po dosed Swiss mouse cerebral cortex assessed as Ntau-methylhistamine level after 90 mins by radioimmunoassay. Conditions: 1.5 h. The format is functional. The procedure, abridged:
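Swiss mice fasted 24 h, then dosed orally. Decapitated 90 min later; cerebral cortex homogenized in 10 vol ice-cold 0.4 M perchloric acid. Nτ-methylhistamine measured by radioimmunoassay. Response related to the maximal rise produced by ciproxifan 3 mg/kg po. At least triplicate experiments; ED50 calculated as mean with SEM.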

Assay [1] deals with T1, Histamine H3 receptor (Homo sapiens, UniProt Q9Y5N1). Briefly: Displacement of [125I]iodoproxyfan from human recombinant histamine H3 receptor expressed in CHO-K1 cells. The format is cell-based. The procedure, abridged: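 Stably transfected CHO-K1 cells washed and harvested in PBS, homogenized in ice-cold 50 mmol/L Na2HPO4/KH2PO4 pH 7.5. Membranes pelleted at 23,000g. Membranes incubated 60 min at 25 °C with 25 pmol/L [125I]iodoproxyfan ± competitor, in triplicate. Stopped by ice-cold medium and filtration through PEI-soaked glass fibre filters; gamma counting. Nonspecific binding defined with imetit. Ki by Cheng-Prusoff; mean of at least triplicate experiments.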
For orientation: In a radioligand displacement assay an active substance lowers the binding of a labelled ligand.

The target of assay [2] is T1, Histamine H3 receptor. Nature of the assay: Displacement of [3H](R)-alpha-methylhistamine from human histamine H3 receptor expressed in rat C6 cells. Format: cell-based.
Assay [3] concerns the target T1, Histamine H3 receptor.

T1 sequence (Q9Y5N1 whole entry): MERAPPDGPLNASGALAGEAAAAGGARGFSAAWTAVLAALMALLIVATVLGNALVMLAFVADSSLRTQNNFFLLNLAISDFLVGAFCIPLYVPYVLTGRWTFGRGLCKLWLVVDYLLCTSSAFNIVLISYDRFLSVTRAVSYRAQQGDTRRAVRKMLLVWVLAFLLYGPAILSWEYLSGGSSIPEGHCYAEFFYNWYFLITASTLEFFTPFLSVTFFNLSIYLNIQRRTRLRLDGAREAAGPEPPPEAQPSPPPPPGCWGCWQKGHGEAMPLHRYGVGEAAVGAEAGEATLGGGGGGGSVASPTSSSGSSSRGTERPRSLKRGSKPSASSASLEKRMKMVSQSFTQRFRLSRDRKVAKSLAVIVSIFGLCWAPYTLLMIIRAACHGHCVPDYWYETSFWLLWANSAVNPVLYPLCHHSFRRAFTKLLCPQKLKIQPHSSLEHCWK

What is called ED50 is the dose that gives a 50% effect, or the effect in half of the subjects. In the case of `CCCC1CCN(CCCOCCCc2ccccc2)CC1`, the 50% effective dose (ED50) with Mus musculus was more than 10 mg/kg. Besides, the Ki on Histamine H3 receptor [1] (read-out: Ki) stood at 249 nM.
The like results for `COc1cccc(OCCCN2CCC(N3CCCCC3)CC2)c1` were, in that order, more than 20 mg/kg and more than 10000 nM.
With `Clc1ccc(OCCCN2CCC(N3CCCCC3)CC2)cc1`, the ED50 in the assay on Mus musculus is more than 20 mg/kg. Besides, at Histamine H3 receptor [1] (read-out: Ki), the Ki was 165 nM.
As to `C[C@H]1[C@H]2CC[C@H]3[C@@H]4CC=C5C[C@@H](N(C)C)CC[C@]5(C)[C@H]4CC[C@]23CN1C` [CONESSINE], the Ki at Histamine H3 receptor [1] (read-out: pKi (converted)) was 5.01 nM.
In the case of `c1ccc(CCCOCCCN2CCCCC2)cc1`, the Ki is 3.1 nM at Histamine H3 receptor [2] and 3.16 nM at Histamine H3 receptor [1] (read-out: pKi (converted)). In addition, the ED50 with Mus musculus stood at 3.7 mg/kg.
For the compound `c1ccc(CCCOCCCN2CCc3ccccc3C2)cc1`, the ED50 in the assay with Mus musculus is more than 10 mg/kg. Moreover, at Histamine H3 receptor [1] (read-out: Ki), the Ki turned out to be 560 nM.
In the case of `FC(F)(F)c1cccc(OCCN2CCC(N3CCCCC3)CC2)c1`, the Ki at Histamine H3 receptor [1] (read-out: Ki) turned out to be 164 nM.
Take `CC(C)(C)c1ccc(OCCCN2CCC(N3CCCCC3)CC2)cc1`: in the assay with Mus musculus, the median effective dose (ED50) was more than 20 mg/kg. Also, on Histamine H3 receptor [1] (read-out: Ki), the Ki was determined as 100 nM.
`Cc1ccc(OCCN2CCC(N3CCCCC3)CC2)cc1`: the Ki on Histamine H3 receptor [1] (read-out: Ki) amounted to 300 nM.
A word on the pKb: it is the negative decadic logarithm of the Kb, by convention in mol/L. A lower pKb goes with a large Kb. `CNC(=O)c1ccc(Oc2ccc3c(c2)CCN(C2CCC2)CC3)nc1` showed a negative logarithm of the Kb (pKb) on Histamine H3 receptor [3] of 9.3.
In the case of `Clc1cccc(OCCN2CCC(N3CCCCC3)CC2)c1`, at Histamine H3 receptor [1] (read-out: Ki), the Ki is 235 nM.
As to `COc1cccc(OCCN2CCC(N3CCCCC3)CC2)c1`, on Histamine H3 receptor [1] (read-out: Ki), the Ki worked out at 132 nM.
Take `CCCCC1CCN(CCCOCCCc2ccccc2)CC1`: the ED50 in the assay with Mus musculus is more than 10 mg/kg. Moreover, the Ki on Histamine H3 receptor [1] (read-out: Ki) was found to be 274 nM.
Regarding `c1ccc(CCCOCCCN2CCC(Cc3ccccc3)CC2)cc1`, in the assay with Mus musculus, the ED50 is more than 10 mg/kg. Besides, the Ki on Histamine H3 receptor [1] (read-out: Ki) was found to be 326 nM.
On to `Clc1ccc(CCCOCCCN2CCCCC2)cc1` [PITOLISANT], for which, in the assay on Mus musculus, the 50% effective dose (ED50) is 1.6 mg/kg.
As for `Clc1ccc(OCCN2CCC(N3CCCCC3)CC2)cc1`, the Ki on Histamine H3 receptor [1] (read-out: Ki) was determined as 176 nM.
With `c1ccc(COCCCc2c[nH]cn2)cc1` [PROXYFAN], the median effective dose (ED50) in the assay on Mus musculus was more than 10 mg/kg. For the same compound, the Ki on Histamine H3 receptor [1] (read-out: pKi (converted)) was 2.51 nM.
As to `c1ccc(CCCOCCCN2CCC3CCCCC3C2)cc1` (centres undefined), in the assay on Mus musculus, the median effective dose (ED50) was more than 10 mg/kg. For the same compound, the Ki at Histamine H3 receptor [1] (read-out: Ki) was found to be 393 nM.

The values above are taken from ChEMBL document CHEMBL1152124, “Piperidine variations in search for non-imidazole histamine H(3) receptor ligands” (Bioorg Med Chem, 2008).
